GalR3 antagonist = GalR3 antagonists in HEK293 cells, primary screen, cell-based, fluorescence readout | Galanin receptor type 3 (Homo sapiens), O60755 | HEK293 GalR3-CNG cAMP membrane potential fluorescence; galR3 body fused to GalR1 C-terminus | inhibition, % at 3 µM | 360,000 tested, 0.44% active | AID 651719, 2012;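 active = inhibition above the screen-wide average plus 3 SD, cut at about 13% in these data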;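 also: forskolin and galanin both at EC90 stimulate the cells; cAMP rise reported by CNG channel membrane potential dye signal; 0% = forskolin plus galanin with DMSO and 100% = forskolin alone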
CHO parental Ca = ATP-evoked calcium signal inhibitors, parental CHO, primary screen, counter-screen for OX1R antagonist project, cell-based, fluorescence, Fluo-8 calcium dye. parental CHO-K1, ATP-induced calcium, Fluo-8 fluorescence. inhibition, % at 5.6 µM. 330,000 tested, 0.63% active. AID 463079, 2010;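 active = inhibition above that plate's mean sample inhibition plus 3 SD, cut at about 26% in these data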;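 also: 0% = ATP-challenged DMSO wells and 100% = DMSO wells without ATP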
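Assay system: parental CHO cells; Read-out basis: percent inhibition of ATP-evoked calcium rise, normalized to controls; Benchmarks: ATP and no-ATP DMSO wells; Compound dosing: single nominal dose of 5.6 µM per compound; Signal: Fluo-8 calcium dye fluorescence; Also added: ATP as calcium-mobilizing challenge; Repeats: singlicate.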
OX1R antag-1 = antagonists of human orexin 1 receptor (OX1R). AID 485270, 2010. Orexin/Hypocretin receptor type 1 (Homo sapiens), O43613. OX1R-expressing cells, FRET antagonist read-out. 330,000 tested, 1.8% active. inhibition, % at 6.6 µM; in the data active = inhibition mostly above about 38%, no sharp cut-off; inactive = mostly below about 40%;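 also: 0% = agonist challenge alone and 100% = reference antagonist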
Target sequence (O43613 whole entry, looked up): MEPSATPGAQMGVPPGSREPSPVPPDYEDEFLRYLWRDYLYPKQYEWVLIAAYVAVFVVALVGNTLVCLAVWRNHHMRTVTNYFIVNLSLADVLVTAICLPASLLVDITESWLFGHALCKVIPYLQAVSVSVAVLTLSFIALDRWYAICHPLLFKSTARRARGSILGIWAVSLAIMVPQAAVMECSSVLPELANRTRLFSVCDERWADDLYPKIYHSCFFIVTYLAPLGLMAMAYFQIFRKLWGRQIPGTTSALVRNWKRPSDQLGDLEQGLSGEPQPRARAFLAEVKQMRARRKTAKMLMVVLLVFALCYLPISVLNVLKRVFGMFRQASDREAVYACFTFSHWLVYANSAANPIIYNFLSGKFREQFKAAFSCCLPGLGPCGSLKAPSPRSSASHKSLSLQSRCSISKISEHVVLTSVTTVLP
TAAR1 agonist = human TAAR1 agonists, primary screen, Fluo-8 calcium fluorescence, CHO RD-HGA16 cells | Trace amine-associated receptor 1 (Homo sapiens), Q96RJ0 | AID 624467, 2012 | 360,000 tested, 0.99% active | vehicle wells 0%, saturating PEA agonist 100% | activation, % at 3 µM;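 active = activation above the mean activation of all test compounds in the run plus 3 SD, cut at about 38% in these data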
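Benchmarks: low control DMSO, high control PEA (EC100); System: CHO RD-HGA16 cells carrying human TAAR1 plus Gα16; Detection: Fluo-8 fluorescence, 5 s baseline then 140 s kinetic read; Schedule: 17-24 h plating, Fluo-8 75 min 37 °C, 30 min RT; Read-out basis: % activation from peak over basal fluorescence ratio, DMSO-to-PEA scaled.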
OX1R antag-2 = OX1R (HCRTR1) antagonists, primary screen, fluorescence, CHO/OX1R cells, Fluo-8 calcium, orexin A; Fluo-8 calcium fluorescence; inhibition, % at 5 µM; 330,000 tested, 0.43% active; AID 434989, 2010;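 active = inhibition above its plate's threshold, mean inhibition of all tested compounds on the plate plus 3 SD, cut at about 37% in these data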;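 also: 0% = orexin A challenge wells and 100% = SB-334867-A antagonist wells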
TAAR1 antagonist = human TAAR1 antagonists, primary screen, Fluo-8 calcium fluorescence, CHO RD-HGA16 cells; Trace amine-associated receptor 1 (Homo sapiens), Q96RJ0; antagonist; inhibition, % at 3 µM; 360,000 tested, 1.5% active;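 active = inhibition above a per-plate cutoff, the mean inhibition of test compounds on that plate plus 3 SD, cut at about 49% in these data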;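 also: 0% = DMSO plus EC80 beta-PEA response and 100% = DMSO alone without agonist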
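Assay system: RD-HGA16 CHO cells with stable hTAAR1 and Gα16 / Reagent: EC80 β-phenethylamine stimulus / Doses: 3 µM, single point / Timing: dye loading 75 min at 37 °C, then 30 min room temperature / Measured by: Fluo-8 intracellular calcium dye fluorescence, real-time kinetic reads / Controls: vehicle wells and EC80 agonist wells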
TAAR1 ag conf = human TAAR1 agonists, retest of hits, confirmation, Fluo-8 calcium fluorescence, CHO RD-HGA16 cells | shares compounds with TAAR1 agonist | scaled: DMSO 0%, maximal phenethylamine 100% | activation, % at 3 µM | 2,400 tested, 82% active;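 active = activation above a cutoff set at the run's mean compound activation plus 3 SD, cut at about 39% in these data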
Ga16 ag counter = nonselective calcium mobilization agonists, CHO-Ga16 cells, counter-screen for hTAAR1 agonist project, cell-based, fluorescence, CHO-Ga16 parental line; shares compounds with TAAR1 agonist; AID 651787, 2012; Fluo-8 calcium fluorescence; normalized to maximal ATP response, DMSO zero; 2,400 tested, 50% active; activation, % at 3 µM;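 active = activation above the run cutoff, the mean activation over all tested wells plus 3 SD, cut at about 12% in these data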;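 also: 0% = DMSO wells and 100% = maximal ATP response on the peak over basal ratio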
TAAR1 desens = TAAR1 desensitization by agonist hits, confirmation, counter-screen for TAAR1 agonist project, cell-based, fluorescence, tachyphylaxis; shares compounds with TAAR1 agonist; CHO RD-HGA16 hTAAR1, Fluo-8 calcium, beta-PEA response inhibition; 2,400 tested, 46% active; AID 651951, 2012; inhibition, % at 3 µM;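 active = inhibition above the run cutoff, the mean inhibition of all test compounds plus 3 SD, cut at about 49% in these data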;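 also: beta-PEA stimulus applied at its EC80; loss of beta-PEA calcium signal after compound pretreatment read as receptor desensitization; 0% = DMSO with beta-PEA at EC80 and 100% = DMSO alone without agonist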
Ga16 nonsel ant = inhibition of ATP-evoked calcium response in CHO-Ga16 cells, counter-screen for TAAR1 agonist project, cell-based, fluorescence; CHO-Ga16 ATP-induced calcium, Fluo-8 fluorescence; inhibition, % at 3 µM; shares compounds with TAAR1 agonist; 2,400 tested, 39% active;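 active = inhibition above the plate's mean compound inhibition plus 3 SD, computed per plate, cut at about 22% in these data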;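 also: 0% = EC80 ATP with DMSO and 100% = DMSO wells without ATP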
* = called active by the depositor; / = no result given. The list is not random: actives were taken first. Their share in the collection is about 4.2%.

SMILES | GalR3 antagonist | CHO parental Ca | OX1R antag-1 | TAAR1 agonist | OX1R antag-2 | TAAR1 antagonist | TAAR1 ag conf | Ga16 ag counter | TAAR1 desens | Ga16 nonsel ant
CC(C)c1ccc(NC(=O)CCNS(=O)(=O)c2cccc3nsnc23)cc1 | -5 | -9 | 14 | 7 | -4 | 13 | / | / | / | /
Cc1ccc(-n2nnnc2-c2cnc(-c3cccnc3)nc2C(F)(F)F)cc1 | 1 | -11 | 40 | 13 | -20 | 27 | / | / | / | /
CCOC(=O)[C@]12CCC=C1N(Cc1ccccc1)C(=O)[C@H](CC(=O)NCCc1ccccc1OC)C2 | -6 | / | / | 70* | / | 52* | 91* | 0 | 75* | -7
O=C(OCC(=O)N1CCc2ccccc21)[C@@H]1CC(O)CN1S(=O)(=O)c1ccc(Cl)cc1 (stereo partly drawn) | -5 | -33 | 2 | 0 | -30 | -1 | / | / | / | /
CC(C)CC(N)c1csc(Nc2ccc(C(F)(F)F)cn2)n1 (stereo not drawn) | -6 | / | / | 58* | / | 25 | 54* | 22* | 31 | 26*
CN(CCNC(=O)c1ccc(CS(=O)(=O)c2ccc(Br)cc2)o1)CCc1ccccc1 | -1 | -2 | 3 | 53* | -32 | -19 | 51* | 2 | 14 | 10
NC1=NC2(CCCCC2)N=C(Nc2ccc(Br)cc2)N1 | -2 | 2 | 7 | 44* | -15 | 18 | 69* | 9 | 41 | 0
CCOC(=O)C(=CNNc1cccc(Cl)c1)C(=O)OCC | -1 | -13 | 6 | 6 | -14 | -119 | / | / | / | /
Cc1nnc(N/N=C/c2ccc(Br)cc2)n1N | -9 | -4 | 33 | 0 | -2 | -3 | / | / | / | /
O=C(Nc1ccccc1)c1ccccc1O | -4 | -5 | 12 | 10 | 3 | 0 | / | / | / | /
CCCCc1ccc(N/C(N)=N/c2nc(C)cc(C)n2)cc1 | 41* | 70* | 24 | 161* | 89* | 107* | 131* | 90* | 107* | 96*
NC(Cc1ccccc1)c1csc(Nc2nccc(C(F)(F)F)n2)n1 (stereo not drawn) | -8 | / | / | 67* | / | 20 | 86* | 55* | 43 | 48*
COc1ccccc1CCn1cnc(-c2ccc(OC)c(OC)c2)c1CC(C)C | -7 | / | / | 54* | / | 68* | 93* | 24* | 84* | 45*
CCN=C1NC(c2ccc(C(F)(F)F)cc2)C(C(=O)OC)=C(C)N1Cc1cccc(C(F)(F)F)c1 (stereo not drawn) | -9 | / | / | 46* | / | 45 | 53* | 28* | 45 | 45*
CCCCCCCCN1C(=O)[C@H](CC(=O)N2CCN(C(=O)c3ccco3)CC2)C[C@@]2(C(=O)OC)CCCCC=C12 | -6 | / | / | -1 | / | 14 | / | / | / | /

From PubChem
